Assay [1] deals with Mycobacterium tuberculosis. Briefly: Binding affinity to Mycobacterium tuberculosis DXR by isothermal titration […] assay in presence of 2 mM NADPH and 150 mM NaCl at 279 K and pH 7.6. (Isothermal titration calorimetry measures the heat released or taken up as one component is titrated into another.)
The test system of assay [2] is Escherichia coli. The assay is described as follows: Binding affinity to Escherichia coli DXR by isothermal titration […] assay in presence of 2 mM NADPH and 150 mM NaCl at 279 K and pH 7.6 and Mn2+. A digest of the protocol: (§1)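 Heat of inhibitor binding to E. coli DXR (EcDXR) was measured by isothermal titration calorimetry and fitted to binding curves. The fit gave the association constant Ka (M–1) and ΔH, with ΔG and ΔS also reported. Kd was taken as the inverse of Ka. The divalent metal ion (Mg2+ or Mn2+) was included in the titration.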

The subject of assay [3] is Escherichia coli. The assay is described as follows: Binding affinity to Escherichia coli DXR by isothermal titration […] assay in presence of 2 mM NADPH and 150 mM NaCl at 279 K and pH 7.6 and Mg2+. The method, boiled down:
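Isothermal titration calorimetry of inhibitor titrated into E. coli DXR at 279 K, pH 7.6, with 2 mM NADPH, 150 mM NaCl and Mg2+. Ka and ΔH come from fitted titration curves, with ΔG and ΔS derived from them. Kd is taken as the inverse of Ka.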

Another assay deals with Plasmodium falciparum. The assay is described as follows: Binding affinity to His6-tagged Plasmodium falciparum DXR expressed in Escherichia coli M15 by isothermal titration […] assay in presence of 2 mM NADPH and 150 mM NaCl at 279 K and pH 7.6. A digest of the protocol: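 PfDXR gene cloned into pQE30, expressed in E. coli M15, and purified as His6-tagged protein. ITC run at 279 K, pH 7.6, with 2 mM Mn2+ and 2 mM NADPH. Ka and ΔH come from curve fitting, with Kd as the inverse of Ka.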

Assay [4] relates to Escherichia coli. The assay is described as follows: Binding affinity to Escherichia coli DXR by isothermal titration […] assay in presence of 2 mM NADPH and 150 mM NaCl at 279 K and pH 8.5 and Mg2+. The method, boiled down:
as §1

Assay [5] can be described thus: Inhibition of Escherichia coli DXR using DXP as substrate preincubated for 5 mins.
Assay [6] is described as follows: Inhibition of Mycobacterium tuberculosis DXR using DXP as substrate preincubated for 5 mins.
Assay [7] is described as follows: Inhibition of His6-tagged Plasmodium falciparum DXR expressed in Escherichia coli M15 using DXP as substrate preincubated for 5 mins.
Assay [8] concerns Escherichia coli. The assay is described as follows: Binding affinity to Escherichia coli DXR by isothermal titration […] assay in presence of 2 mM NADPH and 150 mM NaCl at 279 K and pH 7.6. A digest of the protocol: (§2)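 Isothermal titration calorimetry of inhibitor binding to E. coli DXR, run at 279 K with 2 mM NADPH and 150 mM NaCl. Titrations were done with Mg2+ or Mn2+ present, or with no divalent metal ion. Fitted curves gave ΔH and Ka, with ΔG and ΔS derived from them. Kd was taken as the inverse of Ka.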

For assay [9], the system named is Escherichia coli. Briefly: Binding affinity to Escherichia coli DXR by isothermal titration […] assay in presence of 2 mM NADPH and 150 mM NaCl at 279 K and pH 8.5. A digest of the protocol: as §2

For orientation: Ki means the dissociation constant of the complex between target and ligand, obtained from inhibition or displacement. Read a low Ki as a stronger hold on the target.

As for `O=CN(O)CCCP(=O)(O)O` [FOSMIDOMYCIN], the Ka in assay [1] worked out at 3.45 ×10⁶ /M; in the assay on Escherichia coli [2], 7.35 ×10⁶ /M; with Escherichia coli [3], 6.67 ×10⁶ /M; in the assay on Plasmodium falciparum, 1.28 ×10⁷ /M; with Escherichia coli [4], 5.6 ×10⁶ /M.
In the case of `CC(=O)N(O)CCCP(=O)(O)O` [FR-900098], the values for the Ka (in assay [1]; in the assay on Escherichia coli [3]; in the assay with Plasmodium falciparum) were 1.79 ×10⁶ /M, 7.14 ×10⁶ /M and 1.28 ×10⁷ /M, respectively. Further, the values for the inhibitory constant (Ki) in [5], in [6] and in assay [7] were 0.019 µM, 0.13 µM and 0.011 µM, respectively.
Regarding `O=P(O)(O)Cc1ccc(-c2ccccc2)cn1`, the figures for the Ka (in [1]; in the assay with Escherichia coli [3]; in the assay on Plasmodium falciparum) were 4.44 ×10⁵ /M, 4.83 ×10⁵ /M and 4.67 ×10⁵ /M, respectively. The Ki in assay [5] was determined as 0.42 µM; in assay [6] it was 3.2 µM; in assay [7], 1.1 µM.
`O=P(O)(O)Cc1ccccn1` [PYRIDIN-2-YLMETHYLPHOSPHONIC ACID]: the Ka worked out at 6.29 ×10⁵ /M in assay [1]; 4.31 ×10⁵ /M in the assay with Escherichia coli [8]; 4.93 ×10⁵ /M in the assay on Escherichia coli [3]; 8.77 ×10⁵ /M with Plasmodium falciparum; 4.89 ×10⁵ /M in the assay with Escherichia coli [9]. The figures for the Ki in assay [5], in assay [6] and in assay [7] were 2.3 µM, 1.6 µM and 3.3 µM, respectively.
`O=c1ccc(-c2ccccc2)cn1O` [1-HYDROXY-5-PHENYLPYRIDIN-2(1H)-ONE]: the Ka in [1] came to 3.42 ×10⁵ /M; with Escherichia coli [8], 2.87 ×10⁵ /M; in the assay on Escherichia coli [3], 1.72 ×10⁵ /M; in the assay with Plasmodium falciparum it was 2.69 ×10⁵ /M; in the assay on Escherichia coli [9], 2.55 ×10⁵ /M. Further, the Ki in [5] is 0.7 µM; in [6], 21.8 µM; in assay [7], 14.6 µM.
As to `O=CN(O)CCC(c1ccc(Cl)c(Cl)c1)P(=O)(O)O` (centres undefined), the Ka was found to be 2.08 ×10⁶ /M in assay [1], 3.03 ×10⁶ /M with Escherichia coli [3] and 3.13 ×10⁶ /M with Plasmodium falciparum. The inhibition constant (Ki) in [5] was found to be 0.058 µM; in assay [6] it was 1.2 µM; in assay [7], 0.015 µM.

The values above are taken from ChEMBL document CHEMBL2062505, “Thermodynamic Investigation of Inhibitor Binding to 1-Deoxy-D-Xylulose-5-Phosphate Reductoisomerase” (ACS Med Chem Lett, 2012).
